According to ChEMBL document CHEMBL3792333, “The discovery of indole derivatives as novel hepatitis C virus inhibitors” (Eur J Med Chem, 2016):
Blank lines part the entries; values can stand above or below the compound they belong to. Calls of active or inactive are those of the source. The rule behind the calls is not given here.

How the values were obtained:
Hepatitis C virus [1] = experiment: Antiviral activity against Hepatitis C virus JFH-1 infected in human Huh7.5.1 cells measured 48 hrs post infection by luciferase reporter gene assay; assay type: functional, organism-based, Hepacivirus hominis; conditions: JFH-1, Huh-7, 48 h
Outline: (§1)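 Huh7.5.1 cells were seeded and grown 24 h at 37 °C, 5% CO₂. They were then treated with serially diluted compound and infected with Renilla luciferase-linked HCV(JFH-1) reporter virus. Luminescence was read at 48 hpi, and EC₅₀ and CC₅₀ were derived from it. SI is CC₅₀/EC₅₀. Results are the mean of three independent experiments with SD.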

[2] = Cytotoxicity against human Huh7.5.1 cells infected with Hepatitis C virus JFH-1 measured 48 hrs post infection by luciferase reporter gene assay; assay type: cell-based, Huh-7; outline: as §1
[3] = Selectivity index, ratio of CC50 for human Huh7.5.1 cells infected with Hepatitis C virus JFH-1 to EC50 for Hepatitis C virus JFH-1 infected in human Huh7.5.1 cells; assay type: toxicity, cell-based, Huh-7; conditions: read-out: Ratio CC50/EC50; outline: as §1
Hepatitis C virus [4] = experiment: Antiviral activity against Hepatitis C virus JFH-1 infected in human Huh7.5.1 cells assessed as inhibition of viral RNA replication at 5 uM treated 2 to 10 hrs post infection incubated for 24 hrs by luciferase reporter gene assay; assay type: functional, organism-based; conditions: Hepacivirus hominis, Huh-7
Outline: (§2)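 Huh7.5.1 cells were seeded at 3×10⁴/well in 10% FBS-DMEM and grown overnight at 37 °C, 5% CO₂. Compound was added with 100 TCID₅₀ of HCV(JFH-1) Renilla luciferase reporter virus (0 h), or at -6 to 10 hpi. Cells were incubated 24 h at 37 °C, and luciferase activity was compared with 0.5% DMSO mock cultures.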

Hepatitis C virus [5] = experiment: Antiviral activity against Hepatitis C virus JFH-1 infected in human Huh7.5.1 cells assessed as inhibition of viral entry at 5 uM treated 1 hr post infection incubated for 24 hrs by luciferase reporter gene assay; assay type: functional, organism-based; conditions: Hepacivirus hominis, Huh-7; outline: as §2
Hepatitis C virus [6] = experiment: Antiviral activity against Hepatitis C virus JFH-1 infected in human Huh7.5.1 cells assessed as inhibition of viral entry at 5 uM treated 2 to 6 hrs prior infection incubated for 24 hrs by luciferase reporter gene assay; assay type: functional, organism-based; conditions: Hepacivirus hominis, Huh-7; outline: as §2
Hepatitis C virus [7] = experiment: Antiviral activity against Hepatitis C virus JFH-1 infected in human Huh7.5.1 cells assessed as inhibition of viral entry at 5 uM treated immediately after viral infection incubated for 24 hrs by luciferase reporter gene assay; assay type: functional, organism-based; conditions: Hepacivirus hominis, Huh-7; outline: as §2
Hepatitis C virus [8] = experiment: Antiviral activity against Hepatitis C virus JFH-1 infected in human Huh7.5.1 cells assessed as inhibition of viral RNA replication at 2 uM treated 2 to 10 hrs post infection incubated for 24 hrs by luciferase reporter gene assay; assay type: functional, organism-based; conditions: Hepacivirus hominis, Huh-7; outline: as §2
Hepatitis C virus [9] = experiment: Antiviral activity against Hepatitis C virus JFH-1 infected in human Huh7.5.1 cells assessed as inhibition of viral entry at 2 uM treated immediately after viral infection incubated for 24 hrs by luciferase reporter gene assay; assay type: functional, organism-based; conditions: Hepacivirus hominis, Huh-7; outline: as §2
Hepatitis C virus [10] = experiment: Antiviral activity against Hepatitis C virus JFH-1 infected in human Huh7.5.1 cells assessed as inhibition of viral entry at 2 uM treated 2 to 6 hrs prior infection incubated for 24 hrs by luciferase reporter gene assay; assay type: functional, organism-based; conditions: Hepacivirus hominis, Huh-7; outline: as §2
Hepatitis C virus [11] = experiment: Antiviral activity against Hepatitis C virus JFH-1 infected in human Huh7.5.1 cells assessed as inhibition of viral entry at 2 uM treated 1 hr post infection incubated for 24 hrs by luciferase reporter gene assay; assay type: functional, organism-based; conditions: Hepacivirus hominis, Huh-7; outline: as §2

Compound: CCCCN(CCCC)CC(O)Cn1cc(/C=C2/C(=O)N(c3ccccc3)N=C2C)c2ccccc21 (racemic)
- EC50 (Hepatitis C virus [1]): > 50 µM
- CC50 at 48 h [2]: > 50 µM

Compound: CC1=NN(c2ccccc2)C(=O)/C1=C/c1cn(CC(O)CNCCN2CCOCC2)c2ccccc12 (racemic)
- EC50 (Hepatitis C virus [1]): 5.46 µM
- CC50 at 48 h [2]: 42.4 µM
- selectivity ratio [3]: 7.76

Compound: CC1=NN(c2ccc(Cl)cc2)C(=O)/C1=C/c1cn(CC2CO2)c2ccccc12 (centres undefined)
- EC50 (Hepatitis C virus [1]): 6.82 µM
- CC50 at 48 h [2]: 35.3 µM
- selectivity ratio [3]: 5.17

Compound: CC1=NN(c2cccc(C(F)(F)F)c2)C(=O)/C1=C/c1cn(CC(O)CNCCCN2CCOCC2)c2ccccc12 (racemic)
- EC50 (Hepatitis C virus [1]): 2.08 µM
- CC50 at 48 h [2]: 17.8 µM
- selectivity ratio [3]: 8.57

Compound: COc1ccc(N2N=C(C)/C(=C\c3cn(CC4CO4)c4ccccc34)C2=O)cc1 (centres undefined)
- EC50 (Hepatitis C virus [1]): 2.06 µM
- CC50 at 48 h [2]: 11.9 µM
- selectivity ratio [3]: 5.76

Compound: CCCCNCC(O)Cn1cc(/C=C2/C(=O)N(c3ccccc3)N=C2C)c2ccccc21 (racemic)
- EC50 (Hepatitis C virus [1]): > 50 µM
- CC50 at 48 h [2]: > 50 µM

Compound: CC1=NN(c2ccccc2F)C(=O)/C1=C/c1cn(CC(O)CNCCCN2CCOCC2)c2ccccc12 (racemic)
- EC50 (Hepatitis C virus [1]): 2.79 µM
- CC50 at 48 h [2]: 34.2 µM
- selectivity ratio [3]: 12.3

Compound: CC1=NN(c2ccccc2)C(=O)/C1=C/c1cn(C[C@H](O)CNCCCN2CCOCC2)c2ccccc12
- EC50 (Hepatitis C virus [1]): 1.25 µM
- CC50 at 48 h [2]: > 50 µM
- selectivity ratio [3]: > 40

Compound: CC1=NN(c2ccccc2)C(=O)/C1=C/c1cn(CC(O)CNCCCCN2CCOCC2)c2ccccc12 (racemic)
- EC50 (Hepatitis C virus [1]): 2.03 µM
- CC50 at 48 h [2]: 8.13 µM
- selectivity ratio [3]: 4

Compound: CC1=NN(c2ccc(C(F)(F)F)cc2)C(=O)/C1=C/c1cn(CC2CO2)c2ccccc12 (centres undefined)
- EC50 (Hepatitis C virus [1]): 7.86 µM
- CC50 at 48 h [2]: 40.4 µM
- selectivity ratio [3]: 5.14

Compound: CC1=NN(c2ccc(F)cc2)C(=O)/C1=C/c1cn(C[C@@H](O)CNCCCN2CCOCC2)c2ccccc12
- EC50 (Hepatitis C virus [1]): 7.12 µM
- CC50 at 48 h [2]: 34.6 µM
- selectivity ratio [3]: 4.86

Compound: CC1=NN(c2cccc(F)c2)C(=O)/C1=C/c1cn(C[C@@H](O)CNCCCN2CCOCC2)c2ccccc12
- EC50 (Hepatitis C virus [1]): 5.87 µM
- CC50 at 48 h [2]: 23.3 µM
- selectivity ratio [3]: 3.97

Compound: CC1=NN(c2ccccc2)C(=O)/C1=C/c1cn(C)c2ccccc12
- EC50 (Hepatitis C virus [1]): 21.2 µM
- CC50 at 48 h [2]: > 50 µM
- selectivity ratio [3]: > 2.36

Compound: CC1=NN(c2ccc(C)cc2)C(=O)/C1=C/c1cn(CC(O)CNCCCN2CCOCC2)c2ccccc12 (racemic)
- EC50 (Hepatitis C virus [1]): 1.83 µM
- CC50 at 48 h [2]: 36.2 µM
- selectivity ratio [3]: 19.8

Compound: COc1ccc(N2N=C(C)/C(=C\c3cn(CC(O)CNCCCN4CCOCC4)c4ccccc34)C2=O)cc1 (racemic)
- EC50 (Hepatitis C virus [1]): 2.05 µM
- CC50 at 48 h [2]: 15.4 µM
- selectivity ratio [3]: 7.53

Compound: CC1=NN(c2ccccc2)C(=O)/C1=C/c1cn(CC(O)CNCc2ccccc2)c2ccccc12 (racemic)
- EC50 (Hepatitis C virus [1]): > 50 µM
- CC50 at 48 h [2]: > 50 µM

Compound: CC1=NN(c2ccc(F)cc2)C(=O)/C1=C/c1cn(CC(O)CNCCCN2CCOCC2)c2ccccc12 (racemic)
- EC50 (Hepatitis C virus [1]): 1.02 µM
- inhibition (Hepatitis C virus [8]): inactive
- inhibition (Hepatitis C virus [9]): Active
- CC50 at 48 h [2]: 46.5 µM
- selectivity ratio [3]: 45.6
- inhibition (Hepatitis C virus [10]): Active
- inhibition (Hepatitis C virus [11]): Active

Compound: CC1=NN(c2ccccc2)C(=O)/C1=C/c1cn(C[C@@H](O)CNCCCN2CCOCC2)c2ccccc12
- EC50 (Hepatitis C virus [1]): 8.06 µM
- CC50 at 48 h [2]: 21.5 µM
- selectivity ratio [3]: 2.67

Compound: CC1=NN(c2ccccc2F)C(=O)/C1=C/c1cn(CC2CO2)c2ccccc12 (centres undefined)
- EC50 (Hepatitis C virus [1]): 5.11 µM
- CC50 at 48 h [2]: 30.4 µM
- selectivity ratio [3]: 5.95

Compound: CC1=NN(c2ccccc2)C(=O)/C1=C/c1cn(CC(O)CNCCCN2CCOCC2)c2ccccc12 (racemic)
- EC50 (Hepatitis C virus [1]): 2.04 µM
- CC50 at 48 h [2]: 35.8 µM
- selectivity ratio [3]: 17.6

Compound: CC1=NN(c2cccc(F)c2)C(=O)/C1=C/c1cn(C[C@H](O)CNCCCN2CCOCC2)c2ccccc12
- EC50 (Hepatitis C virus [1]): 0.74 µM
- CC50 at 48 h [2]: 31.1 µM
- selectivity ratio [3]: 42

Compound: CC1=NN(c2ccccc2)C(=O)/C1=C/c1cn(CC(O)CN2CCOCC2)c2ccccc12 (racemic)
- EC50 (Hepatitis C virus [1]): 21.9 µM
- CC50 at 48 h [2]: > 50 µM
- selectivity ratio [3]: > 2.29

The next lines start with results.

- EC50 (Hepatitis C virus [1]): > 50 µM
Compound: CC1=NN(C)C(=O)/C1=C/c1cn(CC2CO2)c2ccccc12 (centres undefined)
- CC50 at 48 h [2]: > 50 µM

- EC50 (Hepatitis C virus [1]): 4.63 µM
Compound: CC1=NN(c2ccc(C(F)(F)F)cc2)C(=O)/C1=C/c1cn(CC(O)CNCCCN2CCOCC2)c2ccccc12 (racemic)
- CC50 at 48 h [2]: 11.3 µM
- selectivity ratio [3]: 2.44

- EC50 (Hepatitis C virus [1]): 2.65 µM
Compound: CC1=NN(c2cccc(F)c2)C(=O)/C1=C/c1cn(CC2CO2)c2ccccc12 (centres undefined)
- CC50 at 48 h [2]: 25.6 µM
- selectivity ratio [3]: 9.67

- EC50 (Hepatitis C virus [1]): 17.4 µM
Compound: CC1=NN(c2ccccc2)C(=O)/C1=C/c1cn(Cc2ccccc2)c2ccccc12
- CC50 at 48 h [2]: > 50 µM
- selectivity ratio [3]: > 2.88

- EC50 (Hepatitis C virus [1]): 5.78 µM
Compound: CC1=NN(c2ccccc2)C(=O)/C1=C/c1cn(CC2CO2)c2ccccc12 (centres undefined)
- inhibition (Hepatitis C virus [4]): inactive
- inhibition (Hepatitis C virus [5]): Active
- CC50 at 48 h [2]: 46.3 µM
- selectivity ratio [3]: 8.02
- inhibition (Hepatitis C virus [6]): Active
- inhibition (Hepatitis C virus [7]): Active

- EC50 (Hepatitis C virus [1]): 21.5 µM
Compound: CC1=NN(c2ccccc2)C(=O)/C1=C/c1cn(CC2CC2)c2ccccc12
- CC50 at 48 h [2]: > 50 µM
- selectivity ratio [3]: > 2.32

- EC50 (Hepatitis C virus [1]): 5.94 µM
Compound: CC1=NN(c2cccc(C(F)(F)F)c2)C(=O)/C1=C/c1cn(CC2CO2)c2ccccc12 (centres undefined)
- CC50 at 48 h [2]: 25.1 µM
- selectivity ratio [3]: 4.23

- EC50 (Hepatitis C virus [1]): 3.06 µM
Compound: CC1=NN(c2ccc(C)cc2)C(=O)/C1=C/c1cn(CC2CO2)c2ccccc12 (centres undefined)
- CC50 at 48 h [2]: 13.2 µM
- selectivity ratio [3]: 4.24

- EC50 (Hepatitis C virus [1]): 24.5 µM
Compound: CC1=NN(c2ccccc2)C(=O)/C1=C/c1c[nH]c2ccccc12
- CC50 at 48 h [2]: > 50 µM
- selectivity ratio [3]: > 2.03

- EC50 (Hepatitis C virus [1]): 0.72 µM
Compound: CC1=NN(c2ccc(F)cc2)C(=O)/C1=C/c1cn(C[C@H](O)CNCCCN2CCOCC2)c2ccccc12
- CC50 at 48 h [2]: > 50 µM
- selectivity ratio [3]: > 69.4

- EC50 (Hepatitis C virus [1]): 0.92 µM
Compound: CC1=NN(c2cccc(F)c2)C(=O)/C1=C/c1cn(CC(O)CNCCCN2CCOCC2)c2ccccc12 (racemic)
- CC50 at 48 h [2]: 21.5 µM
- selectivity ratio [3]: 23.3

- EC50 (Hepatitis C virus [1]): 3.42 µM
Compound: CC1=NN(c2ccc(Cl)cc2)C(=O)/C1=C/c1cn(CC(O)CNCCCN2CCOCC2)c2ccccc12 (racemic)
- CC50 at 48 h [2]: 17.5 µM
- selectivity ratio [3]: 5.12

- EC50 (Hepatitis C virus [1]): 3.24 µM
Compound: CC1=NN(c2ccc(F)cc2)C(=O)/C1=C/c1cn(CC2CO2)c2ccccc12 (centres undefined)
- CC50 at 48 h [2]: > 50 µM
- selectivity ratio [3]: > 15.4
